The source of these data is PMC5099097 (Antiviral research, 2016).

One data set deals with HCMV T3429 (UL54 mutant). Nature of the data set: SEAP assay, recombinant GCV-resistant HCMV T3429 on MRC-5 cells. Conditions: Supplemental Table 1 (values not available). Format: cell-based, human cytomegalovirus.
For a further data set, the system named is HCMV T3252 (UL97 mutant). The experiment in a line: SEAP assay, recombinant GCV-resistant HCMV T3252 on MRC-5 cells. Format: cell-based, human cytomegalovirus. Conditions: Supplemental Table 1 (values not available).
For data set [1], the system named is HCMV TB40E. The experiment in a line: GCV and p5RD alone and combined, TB40E-Luc on MRC-5 cells. Conditions: 3 μM GCV alone. Type of data set: cell-based, human cytomegalovirus.
In data set [2] the test system is HCMV TB40E. The experiment in a line: Luciferase assay: peptide reduction of HCMV TB40E-Luc infection of MRC-5 cells. Type of data set: cell-based, human cytomegalovirus. Conditions: peptide concentration >200 μM.
The subject of data set [3] is HCMV TB40E. The experiment in a line: Luciferase assay: TB40E-Luc infection of MRC-5, HFF, ARPE-19 and HAEC cells. Format: cell-based, human cytomegalovirus. Conditions: 200 μM peptide added 30 min prior to infection, ARPE-19, HAEC. Summed up: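 At 80–85% confluency, cells (MRC-5, HFF, ARPE-19 or HAEC) got 200 μM peptide in 10% FBS/PBS, or vehicle alone, 30 min before HCMV TB40E (luciferase, UL18 promoter) at ~35–50 pfu (~2500–3000 RLU). Inoculum was removed after 60 min at 37 °C. Cells were lysed after 3 days and luminescence read. Uninfected background was subtracted and values normalized to infected untreated cells. Three experiments, three replicates each.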

On the set-up of data set [4]: species or system BALB/c mice. Conditions: mouse, in vivo, iv.
The test system of another data set is MCMV. Conditions: relative to p5; ref Dogra et al., 2015; Martin et al., 2013; Wall et al., 2011; cited from earlier work.

On to `Nc1nc(O)c2ncn(COC(CO)CO)c2n1` [GCV, ganciclovir], for which the “susceptibility of T3429 to GCV” value in the data set on HCMV T3429 (UL54 mutant) is “resistant to high concentrations”. For the same compound, the “susceptibility of T3252 to GCV” value in the data set on HCMV T3252 (UL97 mutant) is on record as “resistant to high concentrations”. In addition, the “reduction in HCMV infection” value in the data set with HCMV TB40E [1] was ~ 95%.

With GGGYSRAQRAQARQARQAQRARGARQ [p5R], in the data set with HCMV TB40E [2], the “reduction of HCMV infection” value is recorded as at least 90%. Moreover, in the data set with HCMV TB40E [3], the “reduction of HCMV infection in all cell types” value is over 80%. Besides, in data set [4], the “time by which the majority of the peptide was excreted or degraded” value was at most 4 h; the “time retained at high levels in the spleen, liver and kidneys post injection” value is “rapidly dehalogenated and/or excreted”. The “blocks MCMV infection more efficiently than p5 (fold)” value in the data set on MCMV was 2 x.
